Assay outcomes from PubChem.
MrgX1 allo act: positive allosteric modulators of MrgX1, primary screen, HEK293 cells, Fluo-4 calcium flux; Mas-related G-protein coupled receptor member X1 (Homo sapiens), Q96LB2; FDSS; stronger effect = higher value; B-score at 10 µM; 0.63% of 310,000 active; AID 588675, 2011;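 active means plate-corrected calcium response at least 3 library SD above typical, normal starting fluorescence, not activating the receptor alone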;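 further: compound read alongside a low EC10 to EC30 dose of BAM8-22 agonist; peak minus trough fluorescence over baseline measured at the second addition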
Target sequence (Q96LB2 whole entry, looked up): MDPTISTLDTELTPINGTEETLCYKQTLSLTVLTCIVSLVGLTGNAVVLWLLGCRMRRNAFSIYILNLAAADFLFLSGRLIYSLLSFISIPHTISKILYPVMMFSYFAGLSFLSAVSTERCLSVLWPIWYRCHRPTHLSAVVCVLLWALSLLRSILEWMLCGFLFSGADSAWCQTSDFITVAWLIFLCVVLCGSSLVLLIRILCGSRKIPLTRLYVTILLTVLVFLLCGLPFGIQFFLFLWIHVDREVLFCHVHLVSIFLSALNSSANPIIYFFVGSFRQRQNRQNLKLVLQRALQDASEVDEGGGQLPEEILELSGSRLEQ
MrgX1 antag: antagonists of human MrgX1 receptor, primary screen, HEK293 cells, Fluo-4 calcium flux | B-score at 10 µM | Mas-related G-protein coupled receptor member X1 (Homo sapiens), Q96LB2 | 1.3% of 310,000 active | BAM8-22 antagonism; stronger effect = lower value;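 active means calcium-response B-score plate-corrected more than 3 library SD below zero, starting fluorescence within 5 deviations, no agonist response on first addition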;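 further: peak minus trough fluorescence over baseline after final BAM8-22 challenge near maximal dose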
RGS4 block: RGS4 inhibitors, primary screen, cell-based, HEK293 M3R inducible RGS4, calcium flux; B-score at 10 µM; 0.45% of 310,000 active; Regulator of G-protein signaling 4 (Homo sapiens), P49798; Fluo-4 calcium flux; stronger effect = higher value; triggered by carbachol at its EC20;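 active means B-score, a plate-corrected calcium signal, over three deviations above library mean, with baseline fluorescence within five deviations of library mean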;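 further: RGS4 expression induced by doxycycline in cells with stable M3 receptor; B-score is computed from the integrated fluorescence ratio over baseline after carbachol; higher B-score means a larger calcium signal and so more RGS4 inhibition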
Target sequence (P49798 whole entry, looked up): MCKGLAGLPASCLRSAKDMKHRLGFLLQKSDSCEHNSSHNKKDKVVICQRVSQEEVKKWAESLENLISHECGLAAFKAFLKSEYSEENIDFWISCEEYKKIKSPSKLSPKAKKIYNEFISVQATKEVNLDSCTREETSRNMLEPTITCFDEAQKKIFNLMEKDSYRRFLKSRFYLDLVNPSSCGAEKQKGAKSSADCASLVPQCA
MrgX1 agonist: agonists of human MrgX1 receptor, primary screen, HEK293 cells, Fluo-4 calcium flux; Fluo-4 calcium fluorescence, agonist mode; stronger effect = higher value; 0.44% of 310,000 active; B-score at 10 µM;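 active means calcium response B-score plate-corrected fluorescence ratio at least 3 library SD, with starting fluorescence B-score inside 5 SD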
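Material – MrgX1-expressing HEK293 cells · Input – 15,000 cells seeded per well · Dosing – compound as first of three additions · Times – overnight seeding, then 1 h dark dye loading · Measured by – kinetic Fluo-4 NW fluorescence of intracellular calcium · Read-out – B-scored fluorescence response ratio · Benchmarks – positive and negative control wells on each plate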
RGS4 act: RGS4 potentiators or activators, primary screen, cell-based, HEK293 M3R inducible RGS4, calcium flux | B-score at 10 µM | 0.92% of 310,000 active | carbachol calcium flux Fluo4; stronger effect = lower value;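 active means B-score of the integrated calcium signal more than 4 SD below the library mean, with starting fluorescence not abnormally high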;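 further: negative B-score means reduced calcium response which marks RGS4 activation or potentiation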
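Detection: kinetic calcium fluorescence imaging with Fluo4-AM dye, 2 µM / Material: HEK293 cells with stable M3R and inducible RGS4 / Schedule: recording 10 s baseline at 1 Hz, 100 s post-agonist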
MrgX1 antag conf: MrgX1 receptor antagonists, duplicate retest, confirmation, HEK293 cells, Fluo-4 calcium flux | AID 602420, 2012 | BAM8-22 calcium flux; stronger effect = lower value | remaining BAM8-22 calcium response % of control (stronger effect = lower value), % at 10 µM | shares compounds with MrgX1 antag | 19% of 2,300 active;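 active means remaining agonist calcium response no higher than 100% minus 3 SD of agonist-only control wells, with starting fluorescence near control levels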;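 further: agonist BAM8-22 given at a near maximal EC90 to ECmax level; peak minus minimum fluorescence divided by baseline after agonist addition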
HEK293 Ca flux: nonspecific calcium signal in parental HEK293, confirmation, counter-screen for MrgX1 antagonist project, parental HEK293 cells, Fluo-4 calcium flux; shares compounds with MrgX1 antag; Fluo-4 calcium fluorescence, FDSS; fluorescence ratio F(max-min)/F0 at 10 µM; 2% of 4,000 active; AID 624111, 2012;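 active means duplicate-averaged calcium fluorescence ratio at least three times the standard deviation of buffer wells, a nonspecific response in parental cells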
HEK293 Ca counter: calcium response in parental HEK293 cells, primary screen, counter-screen for MrgX1 allosteric activator project, cell-based, Fluo-4 calcium flux, duplicate; shares compounds with MrgX1 antag; Fluo-4 fluorescence ratio; stronger effect = higher value; fluorescence ratio F(max-min)/F0 at 10 µM; 0.4% of 4,000 active; AID 624114, 2012;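 active means calcium fluorescence ratio, averaged over duplicates, at least 3 SD of the buffer-well ratio, meaning a nonspecific response in receptor-free cells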;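 further: untransfected parental HEK293 lacking MrgX1 used as counterscreen for MrgX1 allosteric activators; fluorescence change taken during the second addition on a kinetic imager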
HEK293 Ca cntr2: calcium response in parental HEK293 cells, primary screen, counter-screen for MrgX1 agonist project, cell-based, Fluo-4 calcium flux, duplicate, agonist mode. fluorescence ratio F(max-min)/F0 at 10 µM. shares compounds with MrgX1 antag. 8.7% of 4,000 active. AID 624115, 2012. Fluo-4 calcium fluorescence (FDSS); stronger effect = higher value;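 active means calcium fluorescence ratio at least three times the spread of buffer wells, meaning a non-specific response in parental cells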
* hit, by the source's call; i = inactive; . = not tested or not shown. This is a sample that favours compounds with a hit; in the whole collection about 3.5% have one here.

SMILES	MrgX1 allo act	MrgX1 antag	RGS4 block	MrgX1 agonist	RGS4 act	MrgX1 antag conf	HEK293 Ca flux	HEK293 Ca counter	HEK293 Ca cntr2
Clc1ccc2nnnc(-c3ccccc3)c2c1	i	-4.56*	i	i	i	i	i	i	i
Cn1c(=O)c2c(SCC(=O)N3CCCC3)nc(CC(C)(C)C)nc2n(C)c1=O	i	i	i	i	i	.	.	.	.
Cc1ccccc1C(=O)Nc1nnc(S(=O)(=O)N2CCCCC2)s1	i	i	i	i	i	.	.	.	.
Cc1ccc(S(=O)(=O)Cn2nnnc2C(C(C)C)N2CCN(Cc3ccco3)CC2)cc1 (centres undefined)	i	-5.72*	i	i	i	i	i	i	i
CCOC(=O)N1CCN(C(=O)C2COc3ccccc3O2)CC1 (centres undefined)	i	-7.82*	i	i	i	i	i	i	i
COc1ccc(CNC(=O)COC(=O)Cc2ccsc2)cc1	i	-4.52*	i	i	i	i	i	i	i
Cc1[nH]n(-c2ccccc2)c(=O)c1/C=N/c1nn[nH]n1	i	i	i	i	i	.	.	.	.
Cc1cc(NC(=O)c2ccc(N3C(=O)CCC3=O)cc2)no1	i	-5.27*	i	i	i	i	i	i	i
COc1ccc(/C=C/C(=O)Nc2cccc(F)c2)cc1S(=O)(=O)N1CCOCC1	i	i	i	i	i	.	.	.	.
CC(=O)c1ccc(N2CCN(CC(=O)Nc3ccc4c(c3)OCCO4)CC2)cc1	i	i	i	i	i	.	.	.	.
CC1(C)CC(NCc2ccncc2)CC(C)(C)N1	i	-9.66*	i	i	i	85.6%*	i	i	i
COc1ccc(S(=O)(=O)NCc2nc3nc(C)cc(C)n3n2)cc1OC	i	i	i	i	i	.	.	.	.
COc1cc(-c2nnn(CC#N)n2)ccc1OCc1ccccc1	i	-4.65*	i	i	i	i	i	i	i
CCN(CC)S(=O)(=O)c1cccc(NC(=O)Nc2cccc(C(F)(F)F)c2)c1	i	-5.17*	i	i	i	53.4%*	i	i	i
CCC(C)(C)NC(=O)C(c1ccc(F)cc1)N(Cc1cccc(OC)c1)C(=O)c1cnccn1 (centres undefined)	i	i	i	i	i	.	.	.	.
O=Cc1cn(CC(O)Cn2cc(C=O)c3ccccc32)c2ccccc12	i	i	i	i	i	.	.	.	.
COc1ccc(C(=O)NC2CCN(C(=S)Nc3ccc(C)cc3)CC2)cc1	i	-4.75*	i	i	i	i	i	i	i
CN(C)/C=N/c1nc(-c2ccc3c(c2)OCO3)cs1	i	-6.43*	i	i	i	i	i	i	i
Cc1cccc(N2CCN(C(=O)CCCn3c(=O)c4cccn4c4cccnc43)CC2)c1C	i	i	i	i	i	.	.	.	.
COc1ccc(OC)c(-c2cc(C(=O)Nc3ccccc3C(N)=O)c3ccccc3n2)c1	i	i	i	i	i	.	.	.	.
